{
  "source": "paper PMC7860060",
  "about": "(ACS Omega, 2021)",
  "key": {"native Fgn (fibrinogen)": {"system": "native Fgn (fibrinogen)", "test": "ITC titration of peptide into native Fgn", "format": "binding, bovine", "conditions": "peptide 0.21 mM into Fgn 4 μM, 0.1 M sodium phosphate pH 7.4, 25 °C", "summary_of_the_method": "(§1)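 Bovine plasma fibrinogen was used either native or carbamylated by stirring 0.008 mM protein with 0.1 M sodium cyanate in 0.1 M phosphate pH 7.4 at room temperature for 2 days. Cell held 4 μM protein; peptide titrant was 0.21 mM; both were in 0.1 M sodium phosphate pH 7.4. 50 injections 200 s apart, 150 rpm, 25 °C. Dilution heat subtracted, independent-model fit, repeated at least twice.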"}, "[1]": {"target": "carbamylated HSA (cHSA-2) (Homo sapiens, UniProt P02768)", "test": "ITC titration of peptide into cHSA-2", "format": "binding"}, "[2]": {"target": "T1, carbamylated fibrinogen (cFgn) (Bos taurus, UniProt P02672+P02676+P12799, DEL436-444)", "T1 sequence (P02672 20-615)": "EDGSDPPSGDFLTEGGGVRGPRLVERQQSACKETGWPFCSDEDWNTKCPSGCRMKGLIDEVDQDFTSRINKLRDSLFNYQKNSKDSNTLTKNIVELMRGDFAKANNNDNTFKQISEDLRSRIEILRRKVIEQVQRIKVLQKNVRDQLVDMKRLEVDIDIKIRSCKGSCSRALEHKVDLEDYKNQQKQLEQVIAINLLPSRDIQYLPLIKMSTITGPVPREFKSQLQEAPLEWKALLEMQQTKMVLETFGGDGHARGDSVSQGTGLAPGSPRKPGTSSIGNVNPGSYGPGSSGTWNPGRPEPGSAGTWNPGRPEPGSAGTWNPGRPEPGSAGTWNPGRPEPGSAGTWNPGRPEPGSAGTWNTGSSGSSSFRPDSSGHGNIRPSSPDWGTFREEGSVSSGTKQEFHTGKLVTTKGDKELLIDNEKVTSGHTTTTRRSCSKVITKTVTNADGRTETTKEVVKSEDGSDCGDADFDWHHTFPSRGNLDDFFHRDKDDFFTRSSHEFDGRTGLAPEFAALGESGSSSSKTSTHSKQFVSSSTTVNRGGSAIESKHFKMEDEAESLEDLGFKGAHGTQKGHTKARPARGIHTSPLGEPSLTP", "T1 sequence (P02676 1-468)": "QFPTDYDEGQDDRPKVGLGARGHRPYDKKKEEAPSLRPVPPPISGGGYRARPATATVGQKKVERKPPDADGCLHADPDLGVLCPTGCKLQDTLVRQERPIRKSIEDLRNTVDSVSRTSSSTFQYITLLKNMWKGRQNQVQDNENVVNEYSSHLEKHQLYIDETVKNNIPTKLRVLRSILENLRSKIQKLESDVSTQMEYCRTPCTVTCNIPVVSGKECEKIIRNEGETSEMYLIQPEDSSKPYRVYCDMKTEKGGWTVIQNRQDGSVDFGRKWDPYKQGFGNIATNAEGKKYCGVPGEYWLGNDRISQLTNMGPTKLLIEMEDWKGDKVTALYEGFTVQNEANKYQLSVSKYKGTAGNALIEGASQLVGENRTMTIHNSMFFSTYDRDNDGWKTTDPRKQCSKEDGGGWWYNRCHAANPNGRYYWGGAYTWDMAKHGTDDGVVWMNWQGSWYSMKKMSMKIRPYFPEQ", "T1 sequence (P12799 25-435 limits assumed)": "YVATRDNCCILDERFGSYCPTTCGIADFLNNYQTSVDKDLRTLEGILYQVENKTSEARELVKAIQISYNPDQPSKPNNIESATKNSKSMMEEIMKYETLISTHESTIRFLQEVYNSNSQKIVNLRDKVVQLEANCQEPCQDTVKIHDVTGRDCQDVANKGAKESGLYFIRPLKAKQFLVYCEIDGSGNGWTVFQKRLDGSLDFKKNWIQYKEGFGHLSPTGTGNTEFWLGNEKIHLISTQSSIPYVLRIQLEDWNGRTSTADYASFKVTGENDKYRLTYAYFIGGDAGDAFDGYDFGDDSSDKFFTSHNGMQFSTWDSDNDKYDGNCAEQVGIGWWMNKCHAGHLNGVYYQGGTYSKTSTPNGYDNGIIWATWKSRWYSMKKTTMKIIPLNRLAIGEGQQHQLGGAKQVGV", "test": "ITC titration of peptide into cFgn", "format": "binding, bovine", "summary_of_the_method": "as §1"}, "[3]": {"target": "carbamylated HSA (cHSA-1) (Homo sapiens, UniProt P02768)", "test": "ITC titration of peptide into cHSA-1", "format": "binding", "conditions": "pH 7.4"}, "cHSA": {"target": "cHSA (Homo sapiens, UniProt P02768)", "sequence (P02768 25-609)": "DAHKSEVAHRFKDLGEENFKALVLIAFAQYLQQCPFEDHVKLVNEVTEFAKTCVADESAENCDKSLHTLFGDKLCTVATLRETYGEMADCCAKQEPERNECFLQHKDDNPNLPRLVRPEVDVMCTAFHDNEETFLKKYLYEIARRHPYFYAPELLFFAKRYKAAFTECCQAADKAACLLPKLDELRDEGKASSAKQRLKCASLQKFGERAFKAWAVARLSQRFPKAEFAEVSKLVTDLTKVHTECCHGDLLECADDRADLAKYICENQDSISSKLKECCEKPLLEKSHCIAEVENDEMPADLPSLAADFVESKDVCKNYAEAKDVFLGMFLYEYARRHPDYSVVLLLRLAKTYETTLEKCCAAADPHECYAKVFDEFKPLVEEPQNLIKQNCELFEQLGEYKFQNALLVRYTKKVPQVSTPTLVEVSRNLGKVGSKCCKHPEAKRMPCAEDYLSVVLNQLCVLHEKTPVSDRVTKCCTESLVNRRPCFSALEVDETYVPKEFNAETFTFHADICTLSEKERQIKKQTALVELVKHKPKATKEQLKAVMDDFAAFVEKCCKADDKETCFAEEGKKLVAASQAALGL", "test": "ITC titration of peptide into cHSA of different levels of carbamylation", "format": "binding"}, "native HSA": {"target": "native HSA (Homo sapiens, UniProt P02768)", "sequence (P02768 25-609)": "as above", "test": "ITC titration of peptide into native HSA", "format": "binding", "conditions": "0.1 M sodium phosphate pH 7.4, 25 °C"}, "[4]": {"target": "carbamylated HSA (cHSA-3) (Homo sapiens, UniProt P02768)", "test": "ITC titration of peptide into cHSA-3", "format": "binding", "conditions": "pH 7.4"}, "[5]": {"target": "anti-Hcit (anti-carbamylation (homocitrulline) polyclonal antibody)", "test": "ITC titration of peptide into anti-Hcit", "format": "binding, rabbits", "conditions": "peptide into solution containing only anti-Hcit, 25 °C, 0.01 M PBS pH 7.4 containing 50% glycerol and 0.02% NaN3 (control test)"}, "[6]": {"test": "Water solubility of peptides", "format": "physicochemical", "conditions": "peptide excluded from synthesis for ITC; 'would be' marginally soluble"}, "[7]": {"target": "Anti-carbamylation (homocitrulline) polyclonal antibody (anti-Hcit) (rabbit)", "test": "ITC"}, "[8]": {"target": "Albumin from human serum (native HSA) (human, UniProt P02768 25-609)", "sequence (P02768 25-609)": "as above", "test": "ITC"}, "[9]": {"target": "Carbamylated human serum albumin, Hcit% 2.7 (cHSA-2) (human) (UniProt P02768)", "test": "ITC"}},
  "note": "“Also recorded” adds a separate entry of the source. Where no end group is shown, it is not given here.",
  "data": [
    {"molecule": "GSAARTISPSLL [cH2-p1]", "values": [
      {"measurement": "binding to native Fgn (ITC)", "setting": "native Fgn (fibrinogen)", "result": "not binding to native Fgn at all"},
      {"measurement": "Kd to cHSA relative to Kd to native HSA", "setting": "[1]; ITC, comparison with native HSA", "result": "almost 1 order of magnitude lower than its Kd to native HSA"},
      {"measurement": "binding affinity for cHSA versus HSA (ITC and ELISA)", "setting": "[1]; both ITC and ELISA results", "result": "consistently higher binding affinity for cHSA than HSA"},
      {"measurement": "Kd", "setting": "[1]; pH 7.4", "result": 97, "unit": "µM"},
      {"measurement": "Kd", "setting": "[2]", "result": 84, "unit": "µM"},
      {"measurement": "binding thermodynamics (sign of heat), cFgn", "setting": "[2]; ITC titration peaks, pH 7.4, 25 °C", "result": "endothermic"},
      {"measurement": "binding to carbamylated versus native fibrinogen (ITC)", "setting": "[2]; cFgn versus native Fgn", "result": "binding specificity to carbamylated fibrinogen (cFgn); also recorded: found to bind cFgn over the native protein"},
      {"measurement": "Kd", "setting": "[3]", "result": 120, "unit": "µM"},
      {"measurement": "Kd", "setting": "cHSA", "result": "~100", "unit": "µM"},
      {"measurement": "binding thermodynamics (sign of heat), HSA/cHSA", "setting": "cHSA; ITC titration peaks, HSA/cHSA, pH 7.4, 25 °C", "result": "exothermic"},
      {"measurement": "influence of extent of carbamylation on binding affinity", "setting": "cHSA; ITC, cHSA-1, cHSA-2, cHSA-3", "result": "difference in surface charge did not seem to affect the binding affinity; also recorded: not found to be influenced by the extent of carbamylation"},
      {"measurement": "binding to HSA in words (ITC)", "setting": "native HSA", "result": "too weak to produce an obvious titration curve"},
      {"measurement": "Kd", "setting": "[4]", "result": 99, "unit": "µM"},
      {"measurement": "Kd", "setting": "[5]", "result": 1000, "unit": "µM"}
    ]},
    {"molecule": "TPTIAIAQYNKW [cH2-p5]", "values": [
      {"measurement": "aqueous solubility (expected)", "setting": "[6]", "result": "marginally soluble"}
    ]},
    {"molecule": "WPARTSAPFTNS [cH2-p3]", "values": [
      {"measurement": "aqueous solubility (expected)", "setting": "[6]", "result": "marginally soluble"}
    ]},
    {"molecule": "GSAARTISPSLL", "note": "[cH2-p1 peptide (synthetic)]", "values": [
      {"measurement": "Kd", "setting": "[7]", "result": 1000, "unit": "µM"},
      {"measurement": "Kd", "setting": "[8]", "result": 1000, "unit": "µM"}
    ]},
    {"molecule": "AHPHSDKLVPPR", "note": "[cH2-p4 peptide (synthetic)]", "values": [
      {"measurement": "Kd", "setting": "[9]", "result": 130, "unit": "µM"}
    ]},
    {"molecule": "TLGLRPVPVATT", "note": "[cH2-p6 peptide (synthetic)]", "values": [
      {"measurement": "Kd", "setting": "[9]", "result": 200, "unit": "µM"}
    ]}
  ]
}
